{
  "source": "paper PMC9380907",
  "about": "(Analytica Chimica Acta, 2022)",
  "type_in_all_cases": "binding",
  "key": {"[1]": {"test": "Cu", "conditions": "SWV, n = 3", "procedure,_shortened": "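Au slides were cleaned by sonication in 20 wt% ethanolamine at about 50 °C, then dipped briefly in piranha. Probe 1 (2.5 μM) with 5 mM TCEP in 10 mM PBS pH 7.4 was assembled at 4 °C for 16 h, then backfilled with 1 mM 9-mercaptononanol for 3 h at RT. Cu was loaded with 10 μM CuCl2 for 30 min at RT. Cathepsin B was in 25 mM MES pH 5.0 and incubated at 37 °C. SWV was run in N2-purged 10 mM PBS pH 7.4 (SCE, Pt counter), with at least three independent repeats.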"}, "[2]": {"system": "TGF", "test": "ITC of probe 2 with TGF", "conditions": "25 °C", "procedure,_shortened": "(§1)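 MicroCal ITC200 titrations at 25 °C: 38 consecutive injections at intervals of at least 120 s. All solutions were degassed beforehand. Heats of dilution, measured by titrating beyond saturation, were subtracted from each data set.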"}, "[3]": {"test": "ITC of probe 2 with the label", "conditions": "25 °C, 10 mM PBS pH 7.4, 0.5 mM probe 2 into 0.05 mM label", "procedure,_shortened": "as §1"}, "[4]": {"test": "ITC with heparin", "conditions": "25 °C, 10 mM PBS pH 7.4", "procedure,_shortened": "as §1"}},
  "data": [
    {"substance": "11-Mercaptoundecanoic acid (MUA)K-DAHKI-(ARKKAAKA)3VLVLVLVL [probe 1]", "values": [
      {"measurement": "Binding with Cu II ion", "setting": "[1]; surface immobilized probe 1, after cleavage by target enzyme (33 nM)", "result": "completely abolish the binding"},
      {"measurement": "Binding with Cu II ion", "setting": "[1]; surface immobilized probe 1, before enzyme cleavage", "result": "relatively strong binding"}
    ]},
    {"substance": "(MUA)K–FSHF-(ARKKAAKA)3VLVLVLVL [probe 2]", "values": [
      {"measurement": "Binding to target TGF", "setting": "[2]; 10 mM PBS pH 7.4, 0.5 mM probe 2 into 0.05 mM TGF", "result": "bind strongly"},
      {"measurement": "Binding with target TGF relative to label", "setting": "[2]; 10 mM PBS pH 7.4, comparison with label", "result": "stronger"},
      {"measurement": "Binding to label", "setting": "[3]", "result": "bind strongly"}
    ]},
    {"substance": "TGF beta 1: transforming growth factor-beta 1, from R&D system", "values": [
      {"measurement": "Interaction with heparin", "setting": "[4]", "result": "weak interactions with heparin"}
    ]}
  ]
}
